What was measured:
Purified Hela Hsp90 [1] = test: Dissociation of [3H]17-AAG from purified Hsp90; format: binding, human
Hsp90 in SK-BR-3 lysates = test: Dissociation of [3H]17-AAG from Hsp90 in SK-BR-3 lysates; format: binding, human; settings: 4 °C
[2] = system: Hsp90 in SK-BR-3 cell lysate; test: Association of [3H]17-AAG to Hsp90 in SK-BR-3 lysate; format: binding, human; settings: 4 °C, 10 μM 17-AAG
Purified Hela Hsp90 [3] = test: Association of [3H]17-AAG to purified Hsp90; format: binding, human
Hsp90 = settings: cited from earlier work
Hsp90 in H1975 cells = test: Hsp90 occupancy in H1975 cells; format: cell-based, human; settings: read-out: Hsp90 occupancy (EC50); H1975, 6 h incubation
How it was run: (§1)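 Cells were grown to 95% confluency and treated with test compound (0.01–10 μM) for 6 h at 37 °C. They were washed in cold PBS and lysed by freeze/thaw in binding buffer (20 mM Hepes pH 7.3, KCl, MgCl, EDTA, TCEP). Unbound drug was removed on prechilled spin columns. […], with total Hsp90 quantified by immunoblot against recombinant α/β standards. Average of two experiments.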

Akt = Akt client protein degradation by immunoblot in H1650 cells; format: cell-based, human; settings: 10 μM (highest concentration tested), 6 h
How it was run: (§2)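 H1650 cells were exposed to increasing concentrations of test compound for 6 h. They were lysed in RIPA buffer with protease inhibitors, protein was measured by BCA, and samples were run on 4–12% Bis-Tris SDS-PAGE and transferred to PVDF. Blots were probed with client-specific antibodies and detected by ECL. Bands were normalized to actin, and the fraction degraded was computed by densitometry against untreated samples.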

SKOV-3 cells = test: Cell growth inhibition; format: cell-based; settings: Homo sapiens, SK-OV-3, 72 h, read-out: Cell growth inhibition (GI50)
How it was run: (§3)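 Cells grown in RPMI 1640 with 10% FBS at 37 °C, 5% CO2. Seeded at 10,000 cells/well, held 24 h, then exposed to increasing concentrations of test compound for 72 h. Viability read by CellTiter-Glo luminescence and normalized to DMSO vehicle control to give GI50.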

HER2 = HER2 client protein degradation by immunoblot in H1650 cells; format: cell-based, human
How it was run: as §2

[4] = system: Hsp90 in H1650 tumor xenografts; test: Hsp90 occupancy in H1650 tumor xenografts; format: in vivo, mice; settings: 100 mg/kg single dose
How it was run: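 Male athymic nude mice (6–8 weeks) carried flank xenografts from 1 × 10^7 H1650 cells. They received a single i.v. dose of test compound (100 mg/kg) and were sacrificed at time points from 1 to 48 h (n = 3; vehicle n = 2). Tumors were snap-frozen and powdered, and ~10 mg was homogenized in chilled binding buffer and clarified at 14,000 × g, 4 °C.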

RS4;11 cells = test: Cell growth inhibition; format: cell-based; settings: Homo sapiens, RS4-11, 72 h, read-out: Cell growth inhibition (GI50)
How it was run: as §3

Hsp90 in H1650 cells = test: Hsp90 occupancy in H1650 cells; format: cell-based, human; settings: read-out: Hsp90 occupancy (EC50); H1650, 6 h incubation
How it was run: as §1

Hsp90 in RS4;11 cells = test: Hsp90 occupancy in RS4; format: cell-based, human; settings: read-out: Hsp90 occupancy (EC50); RS4;11, 6 h incubation
How it was run: as §1

H1650 cells = test: Cell growth inhibition; format: cell-based; settings: Homo sapiens, NCI-H1650, 72 h, read-out: Cell growth inhibition (GI50)
How it was run: as §3

mEGFR [5] = test: mEGFR client protein degradation by immunoblot in H1650 cells; format: cell-based, human; settings: read-out: mEGFR degradation EC50, 6 h
How it was run: as §2

H1975 cells = test: Cell growth inhibition; format: cell-based; settings: Homo sapiens, NCI-H1975, 72 h, read-out: Cell growth inhibition (GI50)
How it was run: as §3

Hsp90 in SKOV-3 cells = test: Hsp90 occupancy in SKOV-3 cells; format: cell-based, human; settings: read-out: Hsp90 occupancy (EC50); SKOV-3, 6 h incubation
How it was run: as §1

mEGFR [6] = test: mEGFR protein degradation in H1650 tumor xenografts; format: in vivo, mice; settings: 100 mg/kg single dose
How it was run: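 Nude mice bearing H1650 flank xenografts received a single i.v. dose of test compound (100 mg/kg). They were sacrificed at time points from 1 to 48 h post dose (n = 3; vehicle n = 2). Tumors were snap-frozen in liquid nitrogen, stored at −80 °C, and EGFR protein levels in tumor tissue were assessed by immunoblot. Data are averages ± S.D.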

cRaf = cRaf client protein degradation by immunoblot in H1650 cells; format: cell-based, human; settings: 10 μM (highest concentration tested), 6 h
How it was run: as §2

[7] = Plasma and tumor PK in H1650 tumor-bearing mice; format: in vivo
How it was run: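 Nude mice bearing H1650 xenografts received a single i.v. dose of test compound (100 mg/kg). Plasma and tumors were collected at time points from 1 to 48 h (n = 3). Tumors were homogenized in ice-cold, nitrogen-sparged 1:1 acetonitrile : 150 mM citrate/EDTA/ascorbate, pH 3, then filtered and diluted 1:1 in citrate buffer with 25 ng/ml deuterated internal standard. Parent compound and two active metabolites were quantified by LC-MS/MS.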

With `C=CCNC1=C2C[C@@H](C)C[C@H](OC)[C@H](O)[C@@H](C)/C=C(\C)[C@H](OC(N)=O)[C@@H](OC)/C=C\C=C(/C)C(=O)NC(=CC1=O)C2=O` [17-AAG, 17-allylamino-17-demethoxygeldanamycin] the “dissociation t½” value (Purified Hela Hsp90 [1]; 4 °C) was 1680 min, the dissociation half-life (Purified Hela Hsp90 [1]; 37 °C) was 8 min and the dissociation half-life (Hsp90 in SK-BR-3 lysates) was 36 h. The “time at which drug binding reached equilibrium” value [2] was at most 130 min, the “association t½” value ([2]; ∼100 nM Hsp90 in lysate) was 19 min and the “rate of dissociation slower than rate of association” value (Purified Hela Hsp90 [3]; 10 μM 17-AAG at 4 °C) was about 100 fold. The “time at which drug binding reached equilibrium” value (Purified Hela Hsp90 [3]; 4 °C, 10 μM 17-AAG) was at most 40 min and the “association t½” value (Purified Hela Hsp90 [3]; 4 °C, 10 μM 17-AAG, 100 nM Hsp90) was 6 min.
In the case of `C=CCNc1c(O)cc2c(O)c1C[C@@H](C)C[C@H](OC)[C@H](O)[C@@H](C)/C=C(\C)[C@H](OC(N)=O)[C@@H](OC)/C=C\C=C(/C)C(=O)N2` [IPI-504], the “affinity for Hsp90 higher than 17-AAG” value (Hsp90) is listed as 50 fold, the EC50 (Hsp90 in H1975 cells) is listed as 74 nM and the Akt maximal degradation (Akt) is listed as at most 54%. The GI50 (SKOV-3 cells) was 52 nM, the HER2 degraded (HER2; 30 nM IPI-504, 6 h) was over 90% and the EC50 (HER2; read-out: HER2 degradation EC50, 6 h) was 11 nM. For the same compound, the “time by which Hsp90 occupancy declined to background levels” value [4] was at most 48 h, the “time up to which significant Hsp90 occupancy was observed” value [4] was “up to 12 h” and the GI50 (RS4;11 cells) was 2000 nM. It also gave an EC50 (Hsp90 in H1650 cells) of 30 nM, an EC50 (Hsp90 in RS4;11 cells) of 644 nM and a GI50 (H1650 cells) of 37 nM. It also gave an EC50 (mEGFR [5]) of 213 nM, a GI50 (H1975 cells) of 51 nM and an EC50 (Hsp90 in SKOV-3 cells) of 44 nM. The “time after which mEGFR protein degradation was observed” value (mEGFR [6]) was 2 h, the “time of re-emergence of mEGFR protein expression” value (mEGFR [6]) was 24 h and the cRaf maximal degradation (cRaf) was at most 42%. For the same compound, the “IPI-504 and its metabolites in plasma” value ([7]; 24 h post dose, plasma) was “barely detectable”, the “IPI-504 and its metabolites in tumors” value ([7]; 36 h post dose, 100 mg/kg, tumor) was “high concentrations” and the “tumor PK concentrations of IPI-504” value ([7]; at 24 to 48 h, tumor) was about 1 µM.

Reference: paper PMC3000965 (The Journal of Biological Chemistry, 2010)
